DAGLB inhibitor: blocks human DAGLB lipase activity | Q8NCG7 | HEK293T DAGLB membrane lysate, EnzChek fluorogenic substrate | inhibition, % at 5.17 µM | 340,000 tested, 0.059% active | AID 504411; in the data active means inhibition above about 34%;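 further: 0% = enzyme with vehicle and 100% = wells lacking enzyme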
core dimer inh: HCV core protein dimerization inhibition. TR-FRET GST/Flag-core106 dimerization, 1536-well. inhibition, % at 5 µM. 300,000 tested, 0.33% active;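 active means inhibition above the mean of all tested compounds plus 3 SD, set per screening campaign, cut at about 45% in these data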
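test system = GST/Flag-tagged HCV core106 proteins | probe or stimulus = Eu donor and XL665 acceptor anti-tag antibodies | times = compound-protein-antibody incubation 4 h at 22.5 °C | signal = TR-FRET, excitation 340 nm, emission 617 and 671 nm | measure = percent inhibition of core106 dimerization signal | controls = wells lacking GST-core106 and wells with excess unlabelled core106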
Vif imaging: blocks HIV Vif function. HEK293T cells, Vif self-association by quenched fluorescence, imaging, 24 h. inhibition, % at 7.49 µM. 340,000 tested, 0.35% active; in the data active means inhibition above about 50%, passing the limit was not always enough
NR2E3 ag-1: agonists of human nuclear receptor NR2E3; Q9Y5X4; 320,000 tested, 0.12% active; GST-NR2E3/biotin-RetCOR TR-FRET, 1536-well; inhibition of corepressor binding, % at 4.78 µM;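 active means percent inhibition above the cutoff of mean plus 3 SD of all tested compounds, set per screening campaign, cut at about 20% in these data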;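 further: 0% = DMSO wells and 100% = biotin wells as full block of FRET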
Target sequence (Q9Y5X4 whole entry, looked up): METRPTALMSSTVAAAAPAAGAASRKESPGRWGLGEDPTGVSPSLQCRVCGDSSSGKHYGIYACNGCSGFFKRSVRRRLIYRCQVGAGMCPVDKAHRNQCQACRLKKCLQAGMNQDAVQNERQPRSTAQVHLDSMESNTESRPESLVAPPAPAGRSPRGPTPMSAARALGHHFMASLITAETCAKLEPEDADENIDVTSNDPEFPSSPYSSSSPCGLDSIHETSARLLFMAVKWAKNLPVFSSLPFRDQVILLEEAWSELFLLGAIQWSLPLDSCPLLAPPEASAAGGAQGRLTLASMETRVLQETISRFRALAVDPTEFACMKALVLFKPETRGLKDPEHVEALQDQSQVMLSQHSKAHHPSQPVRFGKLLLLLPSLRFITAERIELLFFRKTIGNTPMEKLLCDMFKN
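Format: 1536-well format; test system: GST-NR2E3 and biotin-RetCOR proteins; read-out basis: percent inhibition of TR-FRET ratio; timing: 5 h incubation at 4 °C; detection: time-resolved FRET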
NR2E3 ag-2: human photoreceptor-specific nuclear receptor agonism. 360,000 tested, 0.35% active. CHO-S Gal4-NCOR/VP16-NR2E3 two-hybrid, luciferase. Q9Y5X4. AID 602229. inhibition of corepressor binding, % at 3.98 µM;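 active means inhibition above the mean of all tested compounds plus 3 SD, cut at about 70% in these data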;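 further: 0% = DMSO with NR2E3 transfected cells and 100% = cells lacking NR2E3 construct; higher means lower luciferase signal from less NR2E3 corepressor binding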
MT1-MMP act inh: MT1-MMP (human) activation inhibition; P50281; HT1080 RFP-PRO-GFP cells, GFP/RFP ratio fluorescence, overnight; percent of plate control window, DMSO zero; GFP/RFP ratio change, % at 20 µM; 360,000 tested, 0.061% active;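 active means GFP/RFP ratio change of at least 30% with cell ATP level not reduced by more than half and red fluorescence within 50% of control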
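Assay system: RFP-PRO-GFP reporter HT1080 cells; read-out basis: GFP/RFP fluorescence ratio; benchmarks: DMSO wells and RFP-L50D-GFP cells; doses: 20 µM single dose, 1% DMSO; schedule: overnight cell settling, then overnight compound exposure, 37 °C, 5% CO2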
NR2E3 ag confirm: NR2E3 agonism confirmed in two-hybrid assay | CHO-S mammalian two-hybrid NR2E3-NCOR, luciferase luminescence | 2,300 tested, 51% active | inhibition, % at 3.98 µM | shares compounds with NR2E3 ag-2;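 active means average inhibition above a cutoff equal to the mean inhibition of all tested compounds plus one SD, cut at about 70% in these data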;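 further: 0% = DMSO in NR2E3 cells and 100% = DMSO in cells lacking NR2E3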
VP16 counter: GAL4-VP16 reporter inhibition in NR2E3 agonist counterscreen; CHO-S GAL4-VP16 luciferase reporter, luminescence; AID 624379; shares compounds with NR2E3 ag-2; 2,300 tested, 29% active; inhibition, % at 3.98 µM;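 active means mean inhibition above a cutoff equal to the average over all tested compounds plus one standard deviation, cut at about 70% in these data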;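 further: luciferase from a UAS reporter driven by GAL4-VP16 transactivation; 0% = DMSO with VP16-transfected cells and 100% = DMSO with cells lacking VP16; higher means less reporter light so more repression of VP16 activity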
The depositor's hits bear a star; nt = not tested or not shown. Compounds with a hit are over-represented: about 1.1% of the library has one in this group of screens.

SMILES | DAGLB inhibitor | core dimer inh | Vif imaging | NR2E3 ag-1 | NR2E3 ag-2 | MT1-MMP act inh | NR2E3 ag confirm | VP16 counter
O=C(O)CCCN1C(=O)/C(=C\C(Cl)=C\c2ccccc2)SC1=S | 0.3 | nt | -8.4 | nt | 9.1 | -6.3 | nt | nt
COCCCNC(=S)N/N=C/c1ccccc1O | -0.2 | 1.7 | -5.9 | 3.0 | 73.8* | 6.1 | -37.1 | -11.4
Cc1cc(/C=N/NC(=O)Cn2c3ccccc3c(=O)c3ccccc32)c(C)n1-c1ccc(Cl)cc1 | -2.0 | nt | 3.2 | nt | -36.5 | 1.5 | nt | nt
Cc1ccc(S(=O)(=O)NCc2ccncc2)cc1 | -3.1 | -1.1 | -17.6 | -1.5 | 74.1* | -10.1 | 71.5* | 67.8
COc1ccc(C(=O)Cn2c(C(C)=O)nc3ccccc32)cc1 | -5.0 | nt | -6.0 | nt | 63.0 | 8.7 | 15.1 | 7.8
C(=N\Nc1nc(Nc2ccccc2)nc(N2CCOCC2)n1)/c1c[nH]c2ccccc12 | nt | -1.8 | nt | -0.7 | nt | nt | nt | nt
Cc1ccc(CNC(=O)Cn2c(=O)c3sccc3n(Cc3ccc([N+](=O)[O-])cc3)c2=O)cc1 | 8.8 | 11.2 | -3.5 | 1.5 | 9.9 | 1.8 | nt | nt
NNC(=O)c1cnn(Cc2ccccc2)c1N | -0.6 | -2.1 | 6.3 | 2.8 | 56.6 | -6.0 | -16.5 | 0.8
COc1cccc2c1C(=O)c1c(O)c3c(c(O)c1C2=O)CC(O)(C(=O)CO)CC3OC1CC(N(C)C)C(O)C(C)O1 (stereo unspecified) | -14.6 | nt | -5.2 | nt | 100.8* | -19.2 | 99.2* | 94.0*
CCN(CC)c1nc(-c2ccccn2)nc(-c2ccccc2)c1C#N | -3.6 | 2.1 | -2.7 | 4.7 | 82.6* | -10.8 | 47.3 | 38.9
CCCCCC(=O)N1C[C@@H](O)[C@H](n2cc(-c3ccc(F)cc3)nn2)C[C@@H]1c1ccccc1 | -6.2 | nt | -0.9 | nt | 18.2 | 1.1 | nt | nt
CCc1cccc(NC(=O)CCCN2C(=O)NC(C)(C)C2=O)c1 | -3.0 | nt | 16.1 | 3.6 | 0.5 | 0.0 | nt | nt
Cc1nc(-c2ccccn2)nc(N(C)c2ccccc2)c1Cl | -0.6 | 4.5 | 10.6 | 0.0 | 105.4* | -0.7 | 38.7 | 17.1
CC1CCCCN1S(=O)(=O)c1ccc(N(C(=O)c2cnccn2)C(C(=O)NC2CCCCC2)c2cccs2)cc1 (stereo unspecified) | -1.3 | -3.9 | -8.5 | -2.3 | 57.8 | -0.6 | 52.6 | -3.6
CCOC(=O)N=Nc1c2ccccc2c2nc3no[nH]c3nc12 | nt | nt | -4.8 | nt | 88.9* | -9.0 | 99.2* | 99.6*
COc1cccc(NC(=O)CN(C)C(=O)c2cc(-c3ccc(C)o3)nc3ccccc23)c1 | -0.3 | nt | -6.3 | 0.8 | -7.2 | -2.6 | nt | nt
Cc1ccccc1S(=O)(=O)N1[C@@H](c2ccc(Cl)cc2)C(C(=O)O)=CC[C@H]1c1ccc(Cl)cc1 | 1.6 | nt | 3.0 | nt | 64.9 | nt | 26.8 | 18.8
COc1ccc(OC)c(C(=O)N2CCC(n3nccc3NC(=O)CC(C)C)CC2)c1 | 1.4 | -5.0 | 13.5 | 1.8 | -23.1 | -5.7 | nt | nt
Cc1ccc(S(=O)(=O)Nc2ccc3nc(C)sc3c2)c(C)c1 | -3.0 | nt | -4.2 | -0.2 | 67.3 | -11.6 | 72.0* | 64.4
CC(C)c1ccc(-c2nc3ccccc3s2)cc1 | -10.5 | 3.8 | -6.0 | 3.2 | 87.6* | -5.3 | 71.3* | 58.1
Cc1nc2ccc(NS(=O)(=O)c3ccc(F)c(F)c3)cc2s1 | -1.1 | nt | 2.3 | 2.9 | 64.7 | 4.7 | 59.1 | 45.7
O=[N+]([O-])c1cc(S(=O)(=O)Nc2cccc(C(F)(F)F)c2)ccc1-n1nnc2ccccc21 | 17.4 | 14.0 | 12.8 | 7.7 | 95.5* | 6.3 | 98.0* | 87.2*
CC(=O)N1CCc2cc(S(=O)(=O)NC3CCCc4ccccc43)ccc21 (stereo unspecified) | -1.0 | 6.5 | -12.2 | 2.5 | 66.7 | 10.1 | 56.2 | 53.0
Cc1sc2ncn(CCn3cnc4sc(C)c(C)c4c3=O)c(=O)c2c1C | -3.0 | 8.5 | -9.8 | 3.1 | 55.4 | 8.9 | 68.0 | 52.1
O=C(Nc1ccc(Cl)cc1)c1cc2c(cc1O)[nH]c1ccccc12 | -2.7 | 3.7 | 1.3 | -1.4 | 100.7* | 8.6 | 99.1* | 89.8*
SMILES | DAGLB inhibitor | core dimer inh | Vif imaging | NR2E3 ag-1 | NR2E3 ag-2 | MT1-MMP act inh | NR2E3 ag confirm | VP16 counter
COc1ccc(CC(=O)Nn2c(-c3ccccc3)nc3ccccc3c2=O)cc1 | -3.1 | -7.0 | 3.6 | -2.1 | 9.2 | -2.0 | nt | nt
COc1ccccc1NS(=O)(=O)c1cc(NC(=O)CNC(=O)c2ccc(C)s2)ccc1Cl | -2.9 | -1.5 | -4.3 | -1.0 | -27.9 | 4.6 | nt | nt
Cc1nn(C)c(C(=O)NCc2ccc(Cl)cc2)c1Cl | -2.1 | -5.7 | -14.7 | -3.8 | 61.2 | -5.2 | 89.1* | 75.1*
Nc1cccc(S(=O)(=O)Nc2ccccc2)c1 | 0.0 | -1.6 | -1.5 | 0.3 | -17.1 | 0.9 | nt | nt
O=C(Nc1ccc(OC(F)F)cc1)Nc1cccc(C(F)(F)F)c1 | -4.7 | -4.0 | -9.6 | -0.2 | 56.7 | -36.8 | 24.2 | 31.1
Cc1cc(S(=O)(=O)NCc2ccncc2)c(C)cc1Br | -2.4 | 8.0 | 5.3 | -1.3 | 101.1* | 9.1 | 93.8* | 81.7*
Cc1ccc(S(=O)(=O)N2CCCCC2)cc1NCC(=O)Nc1ccc(Br)cc1F | -3.8 | nt | -28.7 | nt | 54.3 | 1.2 | 81.2* | 72.2*
CS(=O)(=O)c1ccc(-n2nnc3ccccc32)c([N+](=O)[O-])c1 | 4.0 | 13.3 | 2.9 | -0.4 | -29.1 | -1.9 | nt | nt
CN(C)S(=O)(=O)c1cccc(CSCc2cccc(S(=O)(=O)N(C)C)c2)c1 | -4.1 | -1.6 | -11.5 | 5.6 | 87.6* | 2.0 | 94.3* | 81.5*
CC(Oc1ccccc1)C(=O)N1CCN(c2ccc(N3CCCCC3)nn2)CC1 (stereo unspecified) | 3.2 | -2.1 | 2.7 | 0.4 | 15.6 | 1.6 | nt | nt
CN(CC(=O)Nc1cccc(F)c1)C(=O)CCN1C(=O)C2CC=CCC2C1=O (stereo unspecified) | -3.1 | nt | -5.3 | -0.9 | 95.5* | 4.6 | 3.7 | -10.9
Cc1ccc(/C=C2\SC(=S)N(CCCC(=O)Nc3cccc(C(=O)O)c3)C2=O)cc1 | 3.0 | 4.5 | 6.8 | 1.8 | 84.8* | -0.9 | 40.4 | 89.2*
c1ccc(CNc2ncnc3sccc23)cc1 | -1.7 | 1.8 | -4.9 | -2.6 | 91.3* | -4.7 | 79.6* | 53.4
COc1ccc(C)cc1NS(=O)(=O)c1ccc(-c2cnc(C3CC3)o2)cc1 | 1.8 | -3.2 | -3.5 | -0.5 | 103.1* | 3.6 | 56.9 | 58.8
CC(C)(CO)NCc1cc(Br)ccc1OCc1ccccc1 | 0.5 | -2.1 | 1.3 | -2.9 | -3.4 | -6.0 | nt | nt

Assay outcomes: PubChem, several laboratories
